Assay outcomes: PubChem BioAssay, The Scripps Research Institute Molecular Screening Center
PLCg1 inh = inhibitors of human phospholipase C gamma1 | inhibition, % at 12.2 µM | 370,000 tested, 0.84% active | P19174 | AID 720700 | purified PLC-gamma1, fluorogenic substrate, fluorescence; in the data active = inhibition above about 9.5%
procasp3 activ = procaspase-3 (human) activation; P42574; recombinant procaspase-3 D3A, Ac-DEVD-pNA absorbance 405 nm; activation, % at 8.5 µM; 330,000 tested, 0.11% active; AID 463141;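 active = activation above the mean of all tested compounds plus 3 SD, cut at about 21% in these data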;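 note: 0% = DMSO alone and 100% = DMSO wells spiked with extra 5 µM PC-3 D3A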
Target sequence (P42574 whole entry D9A/D28A/D175A): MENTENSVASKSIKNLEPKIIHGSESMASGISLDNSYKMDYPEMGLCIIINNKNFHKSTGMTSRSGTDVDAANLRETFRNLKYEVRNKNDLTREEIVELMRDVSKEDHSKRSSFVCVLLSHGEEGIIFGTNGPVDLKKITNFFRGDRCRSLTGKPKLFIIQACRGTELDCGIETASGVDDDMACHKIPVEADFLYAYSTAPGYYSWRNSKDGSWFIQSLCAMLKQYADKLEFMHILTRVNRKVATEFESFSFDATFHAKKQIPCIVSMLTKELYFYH
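Assay system: Procaspase-3 D3A mutant, all three cleavage aspartates alanine. Buffer or medium: Zinc-free HEPES saline buffer with Triton X-100. Times: 1 h compound preincubation, 2 h substrate hydrolysis at 25 °C. Measured by: 405 nm absorbance of p-nitroaniline, reads at 0 and 120 min. Read-out basis: percent activation relative to control range. Replicates: singlicate.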
sPLA2-III inh = Inhibits HGIII-sPLA2 liposome hydrolysis, primary screen. Q9NZ20. QFRET BODIPY PC-A2 liposome hydrolysis, fluorescence. inhibition, % at 12.2 µM. 370,000 tested, 0.56% active;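 active = inhibition above mean plus 3 SD of compounds lying within the high and low control bounds, cut at about 19% in these data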;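 note: 0% = median of test compound wells and 100% = no enzyme DMSO wells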
proCasp7 act = counter-screen: procaspase-7 (human) activation; recombinant procaspase-7, Ac-DEVD-pNA absorbance 405 nm; D23A/D198A/D206A triple mutant, cannot self-cleave; scale: DMSO 0, 5 µM enzyme 100; activation, % at 8.5 µM; 330,000 tested, 0.093% active;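 active = percent activation above the screen-wide mean plus 3 SD, cut at about 25% in these data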
Target sequence (P55210 whole entry D23A/D198A/D206A): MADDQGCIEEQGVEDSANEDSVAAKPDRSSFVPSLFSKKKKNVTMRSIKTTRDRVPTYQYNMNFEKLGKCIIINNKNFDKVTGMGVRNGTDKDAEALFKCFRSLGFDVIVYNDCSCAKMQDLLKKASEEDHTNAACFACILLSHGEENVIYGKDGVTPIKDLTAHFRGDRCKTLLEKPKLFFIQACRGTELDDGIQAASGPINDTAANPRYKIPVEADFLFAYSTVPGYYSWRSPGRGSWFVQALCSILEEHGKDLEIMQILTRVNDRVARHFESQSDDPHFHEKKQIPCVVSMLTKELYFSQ
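System: Procaspase-7 triple mutant (PC-7 D3A); measure: % activation from two-timepoint absorbance difference, scaled to controls; times: 1 h compound preincubation, 2 h substrate cleavage, 25 °C; also added: Ac-DEVD-pNA substrate, 400 µM as added; measured by: Epi-absorbance of released pNA at 405 nm, two timepoints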
PLCb3 inh = blocks human PLC-beta3 enzyme activity. Q01970. Purified PLC-beta3, fluorogenic substrate, fluorescence. inhibition, % at 12.2 µM. 370,000 tested, 0.18% active. AID 720704; in the data active = inhibition above about 11%;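 note: 0% = median of compound wells on plate and 100% = full blocker control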
Numbers without * were called inactive; i = inactive; . = no result shown. An excerpt weighted towards active compounds, which were near 1.6% of everything screened.

SMILES	PLCg1 inh	procasp3 activ	sPLA2-III inh	proCasp7 act	PLCb3 inh
COc1cc2c(=O)n(Cc3ccccc3)c(=O)n(CC(=O)NCCc3ccccc3)c2cc1OC	9.5*	6	0	2	8
COc1ccc(N(CC(=O)Nc2cccc3ccccc23)S(C)(=O)=O)cc1	2	-3	-7	4	-2
Cc1ccc(OCC(=O)Nc2cccc(C)n2)c(C)c1	2	-4	-1	4	4
CC/C(=N/NC(=O)c1ccccc1)c1ccc(OCCN2CCOCC2)cc1	1	1	5	-9	0
CCOC(=O)c1ccc(NC(=O)c2nc[nH]c2C(=O)N2CCN(C(=O)OC(C)(C)C)CC2)cc1	7	.	-3	.	3
CCCCC1CCC(C(=O)N(CCOC)c2c(N)n(CC(C)C)c(=O)[nH]c2=O)CC1 (stereo unspecified)	14*	4	8	4	2
O=C(c1nc(-c2ccccc2)n(-c2ccccc2)n1)N1CCN(S(=O)(=O)c2ccccc2)CC1	11*	-2	-2	10	3
COc1cccc(N2CCN(S(=O)(=O)c3cc4c(cc3Cl)NC(=O)CO4)CC2)c1	2	12	-5	2	7
Cc1nc2ncnn2c(C)c1CCC(=O)O	10*	-6	6	9	9
O=C(COC(=O)CNC(=O)c1ccc(Cl)cc1Cl)NC(=O)NCc1ccccc1	11*	2	14	3	-1
Cc1cccc(Cl)c1NC(=O)N(C)c1ccccc1	12*	.	19	.	5
O=C(NCCc1ccccc1)c1cc2sccc2n1Cc1ccccc1	10*	-9	-4	6	4
CN(CC(=O)Nc1ccc(Cl)cc1)C(=O)Cn1[nH]c(=O)c2ccccc2c1=O	9.8*	0	0	5	-6
Cc1ccccc1C(=O)NNC(=S)Nc1cccc(C(F)(F)F)c1	6	8	24*	-2	5
O=C(NCc1ccco1)C(c1ccc(F)cc1)N(C(=O)Cc1cccs1)c1cccnc1 (stereo unspecified)	-1	1	-3	0	-2
NNc1nc2c(Cl)ccc(Cl)c2s1	-14	-5	22*	2	-14
O=C(N/N=C/c1ccc(O)cc1O)c1ccc(NC(=O)C2CCCCC2)cc1	-43	48*	-13	9	-70
COc1ccc(C)c(NC(=O)[C@@H]2CCCN2S(=O)(=O)c2cccc3cccnc23)c1	2	.	1	.	0
CC1=CC(=O)C(C(C)=Nc2ccccc2Cl)C(=O)O1 (stereo unspecified)	0	7	1	-5	-5
N=c1c(-c2nc3ccccc3[nH]2)cc(C(=O)c2ccco2)nn1-c1ccccc1	-16	6	25*	-2	-17
Cc1cc(=O)[nH]c(SCC(=O)N2CCCC(C)C2)n1 (stereo unspecified)	4	-3	2	0	-4
CC(NO)/C(=N\O)c1cccs1 (stereo unspecified)	4	2	24*	5	-4
Cc1cc(/C=N/n2c(COc3ccccc3)nc3ccccc3c2=O)c(O)c([N+](=O)[O-])c1	-19	3	39*	2	-19
O=C(NCCCN1CCOCC1)c1cc(S(=O)(=O)N2CCCCC2)ccc1Cl	2	.	4	.	-5
CCC(CO)Oc1cc(NCc2ccccc2Cl)c2ncn(C(C)C)c2c1 (stereo unspecified)	-19	2	-3	0	-30
SMILES	PLCg1 inh	procasp3 activ	sPLA2-III inh	proCasp7 act	PLCb3 inh
CC(NC(=O)CCCc1c[nH]c2ccccc12)c1ccc(F)cc1 (stereo unspecified)	-13	-4	-55	4	-27
COc1ccc(-n2nc(C(=O)NCC(=O)NCCC3=CCCCC3)c3ccccc3c2=O)cc1OC	-28	1	1	11	-43
COc1ccc(C(=O)Nc2ccc(OC)c([N+](=O)[O-])c2)cc1Br	3	-2	-3	-9	4
C[C@H]1[C@@H](N(C)CC2CCCCC2)CC[C@@]23CCCN2C(=O)CCC[C@@H]13	-2	.	4	.	0
COc1ccc(CCNC(=O)Cn2nnc(-c3ccccc3F)n2)cc1OC	9.9*	5	4	14	6
COc1ccc(C(O)c2nc(-c3ccoc3)cs2)cc1 (stereo unspecified)	-5	.	-9	.	-5
Cc1csc(N=Nc2ccc(N(C)C)cc2)[n+]1[O-]	11*	.	16	.	10
CCOC(=O)[C@]12CCCC=C1N(Cc1ccco1)C(=O)[C@H](CC(=O)N1CCN(C(=O)c3ccco3)CC1)C2	-1	.	11	.	-2
O=c1ccc2cc3c([nH]c4ccc(Br)cc43)oc-2c1O	10*	-33	43*	-46	-10
Cc1ccc(CNC(=O)[C@H](C)NC(=O)C2CCN(C(=O)[C@@H](N)CC(C)C)CC2)cc1	1	0	20*	-2	1
C[C@@H]1CN([C@H](C)CO)C(=O)CCCn2nncc2CO[C@H]1CN(C)S(=O)(=O)c1ccc(Oc2ccccc2)cc1	4	.	-6	.	0
O=C1C2C(C(=O)N1/N=C/c1cc([N+](=O)[O-])c(O)cc1O)C1C=CC2C12CC2 (stereo unspecified)	29*	4	3	-8	0
COc1cc(/C=N/NC(=O)C(Cc2c[nH]c3ccccc23)NC(=O)OCc2ccccc2)cc([N+](=O)[O-])c1O (stereo unspecified)	11*	-16	-38	8	9
Clc1ccc(CN2CCC(Cc3ccccc3)CC2)cc1	11*	4	-5	1	6
Cc1nc2ccc(NC(=O)c3ccc(F)cc3Cl)cc2c(=O)[nH]1	-8	.	6	.	-14
CCC[C@H]1[C@@H](NS(=O)(=O)c2ccccc2[N+](=O)[O-])CC[C@@]23CCCN2C(=O)CCC[C@@H]13	1	.	-8	.	2
C[C@@H](Oc1ccccc1)c1nnn(Cc2ccccc2)c1-c1c([C@@H](C)Oc2ccccc2)nnn1Cc1ccccc1	16*	-1	-7	15	3
COc1ccccc1CN1CC(C(=O)N(C)CCc2ccccn2)CCC1=O (stereo unspecified)	6	.	4	.	13*
O=C(Nc1ccc(Br)cc1)c1cccc(N2C(=O)C3C4C=CC(C4)C3C2=O)c1 (stereo unspecified)	14*	0	-31	14	-12
COc1ccc(-n2c(COc3ccc(C)cc3)nnc2SCC(=O)Nc2ccc(S(=O)(=O)Nc3cc(C)nc(C)n3)cc2)cc1	0	.	-61	.	0
CC(=O)c1cccc(NC(=O)c2onc(C)c2Cl)c1	3	-1	-2	4	4
O=C(NNC(=S)Nc1ccc(F)c(Cl)c1)c1ccccc1Br	-2	-2	26*	-6	-1
S=c1[nH]cc(-c2ccccc2)n1-c1ccccc1	13*	-11	19	-28	6
O=C(O)c1ccccc1NS(=O)(=O)c1cccc2cccnc12	8	5	-6	8	11*
Cc1ccc(S[C@@H](CCN2CC[C@H](C)CCC2=O)c2ccccc2)cc1	-2	-1	1	-6	1
